Laboratory results: ChEMBL document CHEMBL1159119, “Quiquelignan A-H, eight new lignoids from the rattan palm Calamus quiquesetinervius and their antiradical, anti-inflammatory and antiplatelet aggregation activities” (Bioorg Med Chem, 2010)
pIC50: −log10 of the molar value.

Tests used:
RAW264.7 [1] = test: Ratio of IC50 for quercetin to IC50 for drug against LPS-induced NO release in mouse RAW264.7 cells by Griess reagent method; format: functional
[2] = Cytotoxicity against mouse RAW264.7 cells assessed as viable cells after 24 hrs by MTS assay; format: cell-based; set-up: concentration or dose not given beside the values; conditions: read-out: Activity
Procedure, shortened: (§1)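 RAW 264.7 cells treated 24 h with compound (0.31–20.0 µg/mL, DMSO 0.2% v/v final), without LPS or with 1 µg/mL LPS. MTS solution (16.7% in RPMI 1640) added for 10 min; absorbance read at 490 nm.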

[3] = Antioxidant activity assessed as hydroxyl radical scavenging activity by chemiluminescence assay; format: functional
Procedure, shortened: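 •OH generated from EDTA, FeSO4 and 3% H2O2 with indoxyl-b-glucuronide as the CL probe. Ultra-weak photon emission read on a high-sensitivity chemiluminescence analyzer. IC50 is the concentration inhibiting 50% of generated •OH. Trolox as positive control; triplicate.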

[4] = Antiplatelet aggregatory activity in […] assessed as inhibition of collagen-induced platelet aggregation by aggregometry; format: functional; conditions: Homo sapiens, Plasma
[5] = Antioxidant activity assessed as superoxide radical scavenging activity by chemiluminescence assay; format: functional
Procedure, shortened: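 O2•− generated by methylglyoxal plus arginine in PBS pH 7.4, with lucigenin as the CL probe. Ultra-weak photons counted by chemiluminescence analyzer. Trolox positive control; triplicate.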

[6] = Cytotoxicity against mouse RAW264.7 cells assessed as viable cells after 24 hrs by MTS assay in presence of LPS; format: cell-based; set-up: concentration or dose not given beside the values; conditions: read-out: Activity; procedure, shortened: as §1
RAW264.7 [7] = test: Antiinflammatory activity in mouse RAW264.7 cells assessed as inhibition of LPS-induced NO production by Griess reagent method; format: functional, cell-based
Procedure, shortened: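 RAW 264.7 cells (1 × 10^5/well) in DMEM with 10% FBS, 5% CO2, 37 °C, pre-incubated overnight. Then 24 h with vehicle or compound (0.31–20.0 µg/mL; DMSO final 0.2% v/v) plus 1 µg/mL E. coli 0127:B8 LPS. Nitrite in supernatant mixed 1:1 with Griess reagent, 5 min, OD 540 nm. IC50 derived; triplicate, mean ± SE.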

Row | pIC50 [3] | pIC50 [4] | pIC50 [5] | pIC50 (RAW264.7 [7]) | Compound | Ratio IC50 (RAW264.7 [1]) | viability at 24 h [2] [%] | viability at 24 h [6] [%]
1 | 4.56 | 4.17 | < 3.70 | 4.70 | COc1cc(C(=O)C(COC(=O)c2ccc(O)cc2)Oc2c(OC)cc(/C=C/COC(=O)c3ccc(O)cc3)cc2OC)cc(OC)c1O (stereo unspecified) | 2.7 | > 85 | > 85
2 | 4.91 | 4.57 | < 3.70 | 4.93 | COc1cc([C@@H](O)[C@H](COC(=O)c2ccc(O)cc2)Oc2c(OC)cc(/C=C/COC(=O)c3ccc(O)cc3)cc2OC)cc(OC)c1O (relative stereo) | – | > 85 | > 85
3 | 4.72 | < 4.00 | < 3.70 | 4.00 | COc1cc(/C=C/COC(=O)c2ccc(O)cc2)ccc1O[C@@H](COC(=O)c1ccc(O)cc1)[C@@H](O)c1cc(OC)c(O)c(OC)c1 (relative stereo) | – | > 85 | > 85
4 | 4.69 | 4.26 | < 3.70 | 4.28 | COc1cc([C@H](O)[C@H](COC(=O)c2ccc(O)cc2)Oc2c(OC)cc(/C=C/COC(=O)c3ccc(O)cc3)cc2OC)ccc1O (relative stereo) | – | > 85 | > 85
5 | 5.21 | – | 4.27 | – | COc1cc(C(=O)C(COC(=O)c2ccc(O)cc2)Oc2c(OC)cc([C@@H](O)[C@H](O)COC(=O)c3ccc(O)cc3)cc2OC)cc(OC)c1O (relative stereo) | – | – | –
6 | – | 4.12 | – | – | CC(=O)Oc1ccccc1C(=O)O [ASPIRIN] | – | – | –
7 | 4.56 | < 4.00 | < 3.70 | – | CCO[C@@H](c1ccc(O)c(OC)c1)[C@H](CO)Oc1c(OC)cc([C@@H]2CC(=O)c3c(O)cc(O)cc3O2)cc1OC [QUIQUELIGNAN A] | – | – | –
8 | 4.70 | 4.36 | < 3.70 | 4.44 | CCO[C@@H](c1ccc(O)c(OC)c1)[C@@H](COC(=O)c1ccc(O)cc1)Oc1c(OC)cc([C@@H]2CC(=O)c3c(O)cc(O)cc3O2)cc1OC [QUIQUELIGNAN B] | – | > 85 | > 85
9 | 4.82 | 4.31 | < 3.70 | 4.20 | CCO[C@H](c1ccc(O)c(OC)c1)[C@@H](CO)Oc1c(OC)cc(-c2cc(=O)c3c(O)cc(O)cc3o2)cc1OC [QUIQUELIGNAN C] | – | > 85 | > 85
10 | 5.36 | – | 4.48 | – | Cc1c(C)c2c(c(C)c1O)CCC(C)(C(=O)O)O2 (stereo unspecified) [TROLOX] | – | – | –

Row | Compound | pIC50 [3] | pIC50 [4] | pIC50 [5] | pIC50 (RAW264.7 [7]) | Ratio IC50 (RAW264.7 [1]) | viability at 24 h [2] [%] | viability at 24 h [6] [%]
11 | O=c1c(O)c(-c2ccc(O)c(O)c2)oc2cc(O)cc(O)c12 [QUERCETIN] | – | – | – | 4.27 | – | – | –
